Results: ChEMBL document CHEMBL4689842, “EUbOPEN Chemogenomics Library wave 1” (2021)

Test system: Fibroblast
Experiment: Multiplex assay against human fibroblast
Assay type: toxicity, cell-based
How it was run: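 Four dyes were applied at seeding to live cells: Hoechst33342, BioTracker Green Microtubule Cytoskeleton Dye, MitoTracker Red and Annexin V Alexa Fluor 680. Imaging after compound addition used a CQ1 microscope at 37°C and 5% CO2. CellPathfinder machine-learning gating then sorted cells into Hoechst high-intensity objects or normal cells, normal cells into healthy, pyknosed or fragmented nuclei, and pyknosed cells into mitotic or apoptotic, with tubulin, mitochondrial-mass and membrane-permeability phenotypes given as per cents of healthy-nucleus cells.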

[1] = 12 h, 1 µM, compound concentration 1 uM, replicate 1
[2] = 12 h, 1 µM, compound concentration 1 uM, replicate 2
[3] = 12 h, 10 µM, compound concentration 10 uM, replicate 1
[4] = 12 h, 10 µM, compound concentration 10 uM, replicate 2
[5] = 24 h, 1 µM, compound concentration 1 uM, replicate 1
[6] = 24 h, 1 µM, compound concentration 1 uM, replicate 2
[7] = 24 h, 10 µM, compound concentration 10 uM, replicate 1
[8] = 24 h, 10 µM, compound concentration 10 uM, replicate 2

CCn1cc(-c2ccnc3[nH]c(-c4cccc(CN(C)C)c4)cc23)c(-c2ccc(NC(=O)N(C)C)cc2)n1 [GSK-1070916]
Population Apoptotic (%) [1]: 80% | Population Fragmented Nuclei (%) [1]: 33% | Population Healthy Nuclei (%) [1]: 51% | Population Hoechst High Intensity Objects (%) [1]: 13% | Population Membrane Permeable-Phenotype (%) [1]: 4% | Population Mitochondria Different-Phenotype (%) [1]: 0% | Population Mitotic Cells (%) [1]: 19% | Population Normal (%) [1]: 86% | Population Pyknosed Nuclei (%) [1]: 14% | Population Tubulin-Different-Phenotype (%) [1]: 5% | Total Cell Count [1]: 205 | Population Apoptotic (%) [2]: 25% | Population Fragmented Nuclei (%) [2]: 56% | Population Healthy Nuclei (%) [2]: 34% | Population Hoechst High Intensity Objects (%) [2]: 46% | Population Membrane Permeable-Phenotype (%) [2]: 26% | Population Mitochondria Different-Phenotype (%) [2]: 6% | Population Mitotic Cells (%) [2]: 75% | Population Normal (%) [2]: 53% | Population Pyknosed Nuclei (%) [2]: 9% | Population Tubulin-Different-Phenotype (%) [2]: 13% | Total Cell Count [2]: 83 | Population Apoptotic (%) [3]: 60% | Population Fragmented Nuclei (%) [3]: 23% | Population Healthy Nuclei (%) [3]: 56% | Population Hoechst High Intensity Objects (%) [3]: 44% | Population Membrane Permeable-Phenotype (%) [3]: 5% | Population Mitochondria Different-Phenotype (%) [3]: 2% | Population Mitotic Cells (%) [3]: 39% | Population Normal (%) [3]: 55% | Population Pyknosed Nuclei (%) [3]: 19% | Population Tubulin-Different-Phenotype (%) [3]: 27% | Total Cell Count [3]: 473 | Population Apoptotic (%) [4]: 33% | Population Fragmented Nuclei (%) [4]: 54% | Population Healthy Nuclei (%) [4]: 35% | Population Hoechst High Intensity Objects (%) [4]: 49% | Population Membrane Permeable-Phenotype (%) [4]: 4% | Population Mitochondria Different-Phenotype (%) [4]: 13% | Population Mitotic Cells (%) [4]: 66% | Population Normal (%) [4]: 50% | Population Pyknosed Nuclei (%) [4]: 9% | Population Tubulin-Different-Phenotype (%) [4]: 52% | Total Cell Count [4]: 127 | Population Apoptotic (%) [5]: 70% | Population Fragmented Nuclei (%) [5]: 32% | Population Healthy Nuclei (%) [5]: 56% | Population Hoechst High Intensity Objects (%) [5]: 19% | Population Membrane Permeable-Phenotype (%) [5]: 3% | Population Mitochondria Different-Phenotype (%) [5]: 1% | Population Mitotic Cells (%) [5]: 30% | Population Normal (%) [5]: 80% | Population Tubulin-Different-Phenotype (%) [5]: 5% | Total Cell Count [5]: 222 | Population Apoptotic (%) [6]: 66% | Population Fragmented Nuclei (%) [6]: 62% | Population Healthy Nuclei (%) [6]: 26% | Population Hoechst High Intensity Objects (%) [6]: 23% | Population Membrane Permeable-Phenotype (%) [6]: 21% | Population Mitochondria Different-Phenotype (%) [6]: 14% | Population Mitotic Cells (%) [6]: 33% | Population Normal (%) [6]: 76% | Population Pyknosed Nuclei (%) [6]: 11% | Population Tubulin-Different-Phenotype (%) [6]: 21% | Total Cell Count [6]: 69 | Population Apoptotic (%) [7]: 49% | Population Fragmented Nuclei (%) [7]: 24% | Population Healthy Nuclei (%) [7]: 51% | Population Hoechst High Intensity Objects (%) [7]: 50% | Population Membrane Permeable-Phenotype (%) [7]: 0% | Population Mitochondria Different-Phenotype (%) [7]: 10% | Population Mitotic Cells (%) [7]: 50% | Population Normal (%) [7]: 50% | Population Pyknosed Nuclei (%) [7]: 24% | Population Tubulin-Different-Phenotype (%) [7]: 31% | Total Cell Count [7]: 430 | Population Apoptotic (%) [8]: 20% | Population Fragmented Nuclei (%) [8]: 45% | Population Healthy Nuclei (%) [8]: 40% | Population Hoechst High Intensity Objects (%) [8]: 44% | Population Membrane Permeable-Phenotype (%) [8]: 3% | Population Mitochondria Different-Phenotype (%) [8]: 20% | Population Mitotic Cells (%) [8]: 80% | Population Normal (%) [8]: 55% | Population Pyknosed Nuclei (%) [8]: 14% | Population Tubulin-Different-Phenotype (%) [8]: 51% | Total Cell Count [8]: 129
